Source: article PMC4303873 (Scientific Reports, 2015)

Tests used:
[1] = tested on: Normal human epidermal melanocytes; test: Melanin quantification assay in normal human melanocytes; format: cell-based; details: 50 μM, 72 hours
Method in brief: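 Normal human epidermal melanocytes in Medium 254 with HMGS, trypsinized into M2 medium and seeded at 1 × 10^5 cells/well. After 24 h, treated for 72 h at 37°C. […] Cell pellets dissolved in 1N NaOH at 70°C for 1 h and spun at 10,000 × g for 10 min. Supernatant OD405 measured.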

zebrafish embryos = test: Zebrafish in vivo assay; details: for decrease of pigmentation level of zebrafish: 50 μM, 9 to 57 hpf (48 h exposure)
Method in brief: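 Synchronized zebrafish embryos, three per well in 200 μl embryo medium. Test compound solutions (in 1% DMSO), 10–50 μM, added from 9 to 57 hpf (48 h exposure). […] At 57 hpf, embryos anesthetized in tricaine, mounted in 1% methyl cellulose and photographed under a stereomicroscope. Body pigmentation scored by phenotype and by image pixel measurement.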

mushroom tyrosinase = test: Mushroom tyrosinase inhibition assay and IC50 determination; format: biochemical
[2] = tested on: Normal human epidermal melanocytes; test: Cell viability; format: cell-based; details: concentration ranging from 0 to 50 μM
Method in brief: (§1)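 Normal human epidermal melanocytes grown in Medium 254 with HMGS. Confluent cells trypsinized, resuspended in Melanocyte Growth Medium M2 and seeded at 2 × 10^4 cells/well. After 24 h, exposed to test compound at 5 or 50 μM at 37°C for 72 h. […] Viability read by MTT.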

Cell viability = format: cell-based, human; details: human, normal human epidermal melanocytes
Method in brief: as §1

ICR male mice = test: Acute oral toxicity study in mice; format: in vivo
Method in brief: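 ICR male mice (Crl:CD1), 24 animals randomized into 4 groups of six. Single oral gavage at 1500, 3000 or 6000 mg/kg, or vehicle (4% Tween 80 in water for injection), at 20 ml/kg adjusted to pre-dose body weight. Mortality checked twice daily and clinical signs once daily, SD3–SD14. Body weight taken SD1, SD8 and SD15. Gross necropsy of thoracic and abdominal cavities on SD15.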

O=c1cc(CO)occ1O [kojic acid, reference compound]
decrease of melanin content [1]: very few or no melanin content decrease | decrease of pigmentation level of zebrafish (zebrafish embryos): 12.9%

OC[C@H]1O[C@H](Oc2ccc(O)cc2)[C@H](O)[C@@H](O)[C@@H]1O [α-arbutin]
decrease of melanin content [1]: very few or no melanin content decrease

OC[C@H]1O[C@@H](Oc2ccc(O)cc2)[C@H](O)[C@@H](O)[C@@H]1O [β-arbutin]
decrease of melanin content [1]: very few or no melanin content decrease

Oc1ccc(CSCc2ccc(O)cc2)cc1 [T1, bis(4-hydroxybenzyl)sulfide]
Ki (mushroom tyrosinase; Dixon plot): 58 ± 6 nM | type of inhibition (mushroom tyrosinase; Dixon plot): strong competitive inhibitor | IC50 (mushroom tyrosinase; L-tyrosine substrate, dopachrome at 475 nm, triplicate): 530 nM | cytotoxicity to normal human melanocyte cells [2]: non-cytotoxic | viability at 72 h, 5 µM (Cell viability): 99.2% | viability at 72 h, 50 µM (Cell viability): 97.2% | dose with no adverse toxic effects (ICR male mice; ICR mice, single oral dose): up to 6000 mg/kg | body weight and body gain versus control mice (ICR male mice; single oral dose 1500, 3000, and 6000 mg/kg): no difference | death and clinical symptoms (ICR male mice; single oral dose 1500, 3000, and 6000 mg/kg, 14 days observation): no death and abnormal clinical symptom | gross lesions at necropsy (ICR male mice; single oral dose 1500, 3000, and 6000 mg/kg, SD15): no observable gross lesion | decrease of pigmentation level of zebrafish (zebrafish embryos): about 41.4% | decrease of pigmentation relative to kojic acid (zebrafish embryos; both at 50 μM): 3 fold | adverse side effects in zebrafish (zebrafish embryos; zebrafish, in vivo): without any adverse side effects
